Experimental findings from ChEMBL document CHEMBL3817796, “Discovery of Novel 15-Lipoxygenase Activators To Shift the Human Arachidonic Acid Metabolic Network toward Inflammation Resolution” (J Med Chem, 2016) are described below.

In experiment [1] the target is T1, Polyunsaturated fatty acid lipoxygenase ALOX15 (Homo sapiens, UniProt P16050).
T1 sequence (P16050 whole entry): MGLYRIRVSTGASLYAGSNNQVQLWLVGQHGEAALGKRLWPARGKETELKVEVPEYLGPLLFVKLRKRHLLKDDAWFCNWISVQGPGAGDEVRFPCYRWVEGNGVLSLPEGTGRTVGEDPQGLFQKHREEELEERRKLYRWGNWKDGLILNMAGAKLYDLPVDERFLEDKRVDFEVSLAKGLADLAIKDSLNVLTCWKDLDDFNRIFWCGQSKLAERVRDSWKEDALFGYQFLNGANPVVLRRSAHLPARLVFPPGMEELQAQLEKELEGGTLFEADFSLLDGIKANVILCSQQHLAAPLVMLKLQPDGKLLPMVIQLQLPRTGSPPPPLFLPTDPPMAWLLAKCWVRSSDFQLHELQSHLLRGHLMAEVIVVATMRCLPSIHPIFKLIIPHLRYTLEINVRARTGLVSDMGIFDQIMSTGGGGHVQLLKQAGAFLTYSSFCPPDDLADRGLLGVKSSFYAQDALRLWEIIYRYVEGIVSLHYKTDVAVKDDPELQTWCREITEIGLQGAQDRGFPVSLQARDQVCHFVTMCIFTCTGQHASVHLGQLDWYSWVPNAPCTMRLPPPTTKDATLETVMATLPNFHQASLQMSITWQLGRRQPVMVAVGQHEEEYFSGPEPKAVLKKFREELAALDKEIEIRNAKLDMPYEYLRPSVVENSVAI
Description: Binding affinity to wild-type His6-tagged human 15-LOX expressed in Escherichia coli Rosetta DE3 by SPR assay. A digest of the protocol: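 15-LOX amine-coupled to a CM5 chip at 800 RU, 25 °C, in PBS-P pH 7.4. Compound concentrations in 5% DMSO injected serially; regenerated by buffer washing. KD from Hill fit of response units.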
Background: SPR reads the build-up and loss of mass on a sensor chip optically.

Experiment [2] deals with T2, Polyunsaturated fatty acid lipoxygenase ALOX15 (Homo sapiens) (UniProt P16050).
T2 sequence (whole entry): T1 sequence (P16050 whole entry)
In words: Activation of wild-type His6-tagged human 15-LOX expressed in Escherichia coli Rosetta DE3 assessed as 15-HpETE formation at 40 uM pre-incubated for 1 min before arachidonic acid substrate addition by cell free assay.

Experiment [3] addresses T3, Polyunsaturated fatty acid 5-lipoxygenase (Homo sapiens) (UniProt P09917).
T3 sequence (whole entry): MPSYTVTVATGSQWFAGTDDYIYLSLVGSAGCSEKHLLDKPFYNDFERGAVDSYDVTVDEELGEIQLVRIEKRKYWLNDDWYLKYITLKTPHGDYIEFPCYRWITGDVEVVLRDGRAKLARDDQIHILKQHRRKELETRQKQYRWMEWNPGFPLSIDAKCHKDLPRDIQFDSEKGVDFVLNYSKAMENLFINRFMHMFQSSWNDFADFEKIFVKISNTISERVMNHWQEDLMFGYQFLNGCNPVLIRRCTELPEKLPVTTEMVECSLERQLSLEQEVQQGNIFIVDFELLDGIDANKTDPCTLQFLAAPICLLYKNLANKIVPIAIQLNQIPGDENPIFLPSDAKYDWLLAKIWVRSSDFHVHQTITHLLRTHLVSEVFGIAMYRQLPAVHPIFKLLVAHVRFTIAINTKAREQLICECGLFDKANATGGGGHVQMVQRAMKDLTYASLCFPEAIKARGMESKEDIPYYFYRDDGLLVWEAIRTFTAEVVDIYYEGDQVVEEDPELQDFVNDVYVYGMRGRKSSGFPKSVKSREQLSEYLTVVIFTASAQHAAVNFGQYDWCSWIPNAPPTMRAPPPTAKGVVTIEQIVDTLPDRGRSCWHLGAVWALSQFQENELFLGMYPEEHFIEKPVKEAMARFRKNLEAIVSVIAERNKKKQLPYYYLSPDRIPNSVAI
Description: Inhibition of human 5-LOX expressed in Escherichia coli BL21-DE3 of assessed as reduction in H2DCFDA oxidation at 100 uM using arachidonic acid substrate incubated for 5 mins by fluorescence spectrophotometry. A digest of the protocol: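 Human 5-LOX activity followed as AA-driven oxidation of H2DCFDA to fluorescent dichlorofluorescein (ex 500/em 520 nm), recorded for 5 min. Compound handled as in the 15-LOX assay.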

The target of experiment [4] is T4, Leukotriene A-4 hydrolase (Homo sapiens) (UniProt P09960).
T4 sequence (whole entry): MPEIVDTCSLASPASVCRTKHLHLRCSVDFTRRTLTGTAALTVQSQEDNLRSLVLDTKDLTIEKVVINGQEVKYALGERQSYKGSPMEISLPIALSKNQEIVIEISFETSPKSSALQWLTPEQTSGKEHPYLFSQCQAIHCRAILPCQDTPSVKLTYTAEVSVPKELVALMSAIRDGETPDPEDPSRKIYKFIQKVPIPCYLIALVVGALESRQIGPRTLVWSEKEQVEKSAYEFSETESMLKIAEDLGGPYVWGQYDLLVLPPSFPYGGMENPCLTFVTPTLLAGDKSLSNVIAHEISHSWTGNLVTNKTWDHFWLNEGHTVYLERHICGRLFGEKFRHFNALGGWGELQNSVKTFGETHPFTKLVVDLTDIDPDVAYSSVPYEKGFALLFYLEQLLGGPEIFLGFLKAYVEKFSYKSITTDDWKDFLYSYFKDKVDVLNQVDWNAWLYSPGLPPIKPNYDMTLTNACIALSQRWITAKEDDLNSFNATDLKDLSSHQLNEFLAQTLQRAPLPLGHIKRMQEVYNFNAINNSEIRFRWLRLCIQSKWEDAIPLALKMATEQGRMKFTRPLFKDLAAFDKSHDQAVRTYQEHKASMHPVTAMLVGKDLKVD
In words: Inhibition of LTA4H hydrolase activity (unknown origin) assessed as reduction in LTB4 formation at 100 uM by enzyme linked immunosorbent assay. The procedure, abridged: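 LTA4H hydrolase activity read as LTB4 formation by ELISA. Compound handled as in the 15-LOX assay.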

Experiment [5] has as its target T5, Prostaglandin E synthase (Homo sapiens, UniProt O14684).
T5 sequence (O14684 whole entry): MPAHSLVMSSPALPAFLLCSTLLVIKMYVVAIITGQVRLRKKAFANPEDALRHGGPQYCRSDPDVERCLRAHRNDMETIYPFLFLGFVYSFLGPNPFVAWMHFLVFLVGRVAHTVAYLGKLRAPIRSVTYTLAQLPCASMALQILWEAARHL
Description: Inhibition of mPGES-1 (unknown origin) assessed as reduction in conversion of PGH2 to PGE2 by EIA method. A digest of the protocol:
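mPGES-1 activity taken as conversion of PGH2 to PGE2, with PGE2 measured by EIA. Compound handled as in the 15-LOX assay.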

Experiment [6] has as its target Prostaglandin G/H synthase 1 (Homo sapiens) (UniProt P23219). Description: Inhibition of COX1 (unknown origin) assessed as reduction in PGG2 to PGH2 conversion by measuring N,N,N',N'-tetramethyl-p-phenylenediamine oxidation at 100 uM by spectrophotometry.

Molecules are shown by their SMILES.

Chain of Prostaglandin G/H synthase 1 (Homo sapiens) (P23219 whole entry): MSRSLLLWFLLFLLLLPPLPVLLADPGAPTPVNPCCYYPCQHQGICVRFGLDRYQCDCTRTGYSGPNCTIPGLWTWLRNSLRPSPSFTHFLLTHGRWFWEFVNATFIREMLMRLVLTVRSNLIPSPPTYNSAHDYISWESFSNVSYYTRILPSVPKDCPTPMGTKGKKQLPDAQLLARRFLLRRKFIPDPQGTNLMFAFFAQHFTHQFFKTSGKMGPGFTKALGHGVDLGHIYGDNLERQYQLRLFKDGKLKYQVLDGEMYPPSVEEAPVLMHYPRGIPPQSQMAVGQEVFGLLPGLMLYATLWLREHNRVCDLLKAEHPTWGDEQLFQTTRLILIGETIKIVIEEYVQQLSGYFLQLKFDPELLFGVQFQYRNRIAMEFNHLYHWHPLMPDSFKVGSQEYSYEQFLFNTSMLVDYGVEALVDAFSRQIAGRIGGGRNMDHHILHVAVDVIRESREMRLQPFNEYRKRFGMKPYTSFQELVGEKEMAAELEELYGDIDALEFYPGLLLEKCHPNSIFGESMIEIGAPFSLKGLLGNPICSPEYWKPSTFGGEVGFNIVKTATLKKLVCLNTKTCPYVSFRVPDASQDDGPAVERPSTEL

Regarding `CN1CCN(CC(=O)N2N=C3/C(=C/c4ccccc4)CCCC3C2c2ccccc2)CC1` (stereo unspecified), in experiment [1], binding was put at a Kd of 3.9 µM. The %max in experiment [2] amounted to 85%. Besides, the inhibition in experiment [3], in experiment [4] and in experiment [6] was below 5% in each case. For the same compound, the IC50 (as a rule, the concentration needed to halve the response being measured) in experiment [5] worked out at 20 µM.
